This passage reports EC50, Activity and IC50 results from ChEMBL document CHEMBL1157298, “Bioactive dammarane triterpenes from the mangrove plant Bruguiera gymnorrhiza” (J Nat Prod, 2006).

In data set [1] the test system is HepG2. As to the kind of experiment: Induction of ARE in human HepG2 cells by luciferase assay. It counts as functional, cell-based. An outline of the steps: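 Stably transfected HepG2 cells carrying an ARE-luciferase reporter. EC50 is the concentration giving activation halfway between the DMSO-control baseline and the maximum response at 20 µg/mL.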
The target in data set [2] is Prostaglandin G/H synthase 1 (Homo sapiens) (UniProt P23219). As to the kind of experiment: Inhibition of COX1. An outline of the steps:
(§1)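 COX-1 and COX-2 activity read out as PGE2 production. Indomethacin served as the positive control.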

The test system of data set [3] is HepG2. Description: Inhibition of TPA-induced NF-kappaB activation in human HepG2 cells by luciferase assay. It counts as functional, cell-based. An outline of the steps: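 NFκB-luciferase reporter construct activated with TPA (phorbol ester). IC50 is the concentration that reduces TPA-activated NFκB luciferase activity by 50%.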
The test system of data set [4] is HepG2. As to the kind of experiment: Cytotoxicity against human HepG2 cells. The data set is classed as cell-based.
In data set [5] the target is T1, Prostaglandin G/H synthase 2 (Homo sapiens, UniProt P35354).
T1 sequence (P35354 whole entry): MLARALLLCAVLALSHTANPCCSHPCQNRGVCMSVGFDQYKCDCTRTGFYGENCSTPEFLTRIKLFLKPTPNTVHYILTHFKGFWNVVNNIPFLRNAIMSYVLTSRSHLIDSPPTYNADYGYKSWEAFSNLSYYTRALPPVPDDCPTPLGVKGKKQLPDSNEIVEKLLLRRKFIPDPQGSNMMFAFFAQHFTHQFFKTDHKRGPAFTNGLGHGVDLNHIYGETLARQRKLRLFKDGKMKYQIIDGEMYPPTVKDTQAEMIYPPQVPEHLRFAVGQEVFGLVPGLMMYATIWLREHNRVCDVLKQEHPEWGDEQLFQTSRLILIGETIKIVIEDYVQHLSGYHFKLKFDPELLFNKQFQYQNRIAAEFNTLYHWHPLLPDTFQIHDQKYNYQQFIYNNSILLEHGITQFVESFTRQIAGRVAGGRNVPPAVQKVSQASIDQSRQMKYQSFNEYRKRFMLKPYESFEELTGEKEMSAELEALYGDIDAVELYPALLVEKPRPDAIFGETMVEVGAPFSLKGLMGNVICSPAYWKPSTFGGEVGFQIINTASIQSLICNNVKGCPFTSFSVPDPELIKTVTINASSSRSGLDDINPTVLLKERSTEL
Description: (§2) Inhibition of COX2. The gist of the method:
as §1

The target of data set [6] is T2, Prostaglandin G/H synthase 2 (Homo sapiens) (UniProt P35354).
T2 sequence (whole entry): T1 sequence (P35354 whole entry)
The description is as §2. An outline of the steps: as §1

Activity calls are given as the source filed them. The rule behind the calls is not given here.

Chain of Prostaglandin G/H synthase 1 (Homo sapiens) (P23219 whole entry): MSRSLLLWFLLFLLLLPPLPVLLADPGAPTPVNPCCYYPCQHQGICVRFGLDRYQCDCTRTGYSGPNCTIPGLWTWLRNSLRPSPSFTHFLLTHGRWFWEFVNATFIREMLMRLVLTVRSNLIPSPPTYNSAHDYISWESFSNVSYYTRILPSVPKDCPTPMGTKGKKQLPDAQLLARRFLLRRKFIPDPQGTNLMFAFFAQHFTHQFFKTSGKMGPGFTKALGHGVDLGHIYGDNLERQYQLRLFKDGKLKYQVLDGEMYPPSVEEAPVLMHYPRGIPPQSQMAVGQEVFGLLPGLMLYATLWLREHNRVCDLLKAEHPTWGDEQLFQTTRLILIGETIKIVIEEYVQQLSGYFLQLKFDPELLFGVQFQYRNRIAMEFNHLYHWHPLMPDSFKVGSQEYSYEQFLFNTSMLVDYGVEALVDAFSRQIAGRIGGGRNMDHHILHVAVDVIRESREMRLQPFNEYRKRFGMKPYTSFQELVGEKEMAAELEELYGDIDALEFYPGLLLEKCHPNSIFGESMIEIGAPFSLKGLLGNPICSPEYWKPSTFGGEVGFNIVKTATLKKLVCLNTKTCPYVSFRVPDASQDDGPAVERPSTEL

In the data set with HepG2 [1], `O=c1cc(-c2ccccc2)oc2ccc3ccccc3c12` [BETA-NAPHTHOFLAVONE] gave an EC50 of 8 µM.
Consider `CCCCCCCCCCCCCCCCCC(=O)O[C@H]1C[C@@H](O)[C@]2(C)[C@H]3CC[C@@H]4[C@@H]([C@@](C)(O)CCC=C(C)C)CC[C@@]4(C)[C@]3(C)CC[C@H]2C1(C)C` [BRUGUIERIN A], for which the outcome in data set [2] was inactive. For the same compound, the IC50 in the data set with HepG2 [3] was 1.4 µM; in data set [5], 0.37 µM. Further, in the data set with HepG2 [1], the midpoint of the response, the EC50, lay at 7.8 µM. In addition, in the data set on HepG2 [4], the Activity result is “Non-toxic”.
With `CCCCCCCCCCCCCCCCCC(=O)O[C@H]1CC[C@]2(C)[C@H]3[C@H](O)C[C@@H]4[C@@H]([C@@](C)(O)CCC=C(C)C)CC[C@@]4(C)[C@]3(C)CC[C@H]2C1(C)C` [BRUGUIERIN B], the outcome in data set [2] and in data set [6] was inactive. The EC50 with HepG2 [1] amounted to 9.4 µM. The Activity entry in the data set with HepG2 [4] was “Non-toxic”.
In turn, `O=c1cc(-c2ccc(Br)cc2)oc2ccccc12` yielded an EC50 in the data set with HepG2 [1] of 30 µM.
Compound `C[S+]([O-])CCCCN=C=S` (stereo unspecified) [SULFORAPHANE] came in with an EC50 with HepG2 [1] of 4 µM.
As for `CCCCCCCCCCCCCCCCCC(=O)O[C@H]1C[C@@H](O)[C@]2(C)[C@H]3CC[C@@H]4[C@@H]([C@@](C)(O)C/C=C/C(C)(C)OO)CC[C@@]4(C)[C@]3(C)CC[C@H]2C1(C)C` [BRUGUIERIN C], the result in data set [2] and in data set [6] was inactive. In the data set with HepG2 [1], the concentration giving a half-maximal response (EC50) came out at 15.7 µM. Moreover, the Activity result with HepG2 [4] was “Non-toxic”.

As a reminder, the EC50 is the concentration needed to bring the measured effect to its halfway point. The low end stands for a more potent agent, the high end for a less potent agent. The term IC50 denotes the concentration that gives 50% inhibition. Low readings indicate greater potency, high ones weaker potency.
